Experiments:
Homo sapiens = organism: Homo sapiens; assay: Inhibition of Matriptase (unknown origin) assessed as inhibition of release of AMC fluorescent product using […] as substrate at 10 uM incubated for 30 mins by microplate reader relative to control
Plasminogen = Plasminogen (Homo sapiens, UniProt P00747); assay: Inhibition of plasmin (unknown origin) assessed as release of AMC fluorescent product using Boc-QAR-AMC as substrate incubated for 30 mins by microplate reader
Kallikrein-1 = Kallikrein-1 (Homo sapiens, UniProt P06870); assay: Inhibition of KLK1 (unknown origin) assessed as release of AMC fluorescent product using H-PFR-AMC as substrate incubated for 30 mins by microplate reader
Chain of Kallikrein-1 (P06870 whole entry): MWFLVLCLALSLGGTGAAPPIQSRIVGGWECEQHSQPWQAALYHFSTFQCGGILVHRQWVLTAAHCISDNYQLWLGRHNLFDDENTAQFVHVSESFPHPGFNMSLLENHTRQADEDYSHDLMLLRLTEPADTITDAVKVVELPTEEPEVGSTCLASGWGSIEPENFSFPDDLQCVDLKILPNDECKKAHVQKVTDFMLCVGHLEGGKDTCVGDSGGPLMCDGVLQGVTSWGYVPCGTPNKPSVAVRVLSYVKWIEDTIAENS

[1] = target: Kallikrein-4 (Homo sapiens) (UniProt Q9Y5K2); assay: Inhibition of KLK4 (unknown origin) assessed as inhibition of release of AMC fluorescent product using H-VPR-AMC as substrate at 10 uM incubated for 30 mins by microplate reader relative to control
Chain of Kallikrein-4 (Homo sapiens) (Q9Y5K2 whole entry): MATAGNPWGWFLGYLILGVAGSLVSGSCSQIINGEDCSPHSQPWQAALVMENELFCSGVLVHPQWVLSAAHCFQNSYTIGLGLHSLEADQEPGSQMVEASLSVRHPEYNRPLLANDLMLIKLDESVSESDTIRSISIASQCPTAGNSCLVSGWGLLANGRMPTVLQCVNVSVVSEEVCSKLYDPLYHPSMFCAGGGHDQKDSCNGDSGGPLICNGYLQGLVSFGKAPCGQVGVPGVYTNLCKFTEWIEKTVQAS

[2] = target: Kallikrein-5 (Homo sapiens) (UniProt Q9Y337); assay: Inhibition of KLK5 (unknown origin) assessed as inhibition of release of AMC fluorescent product using H-VPR-AMC as substrate at 10 uM incubated for 30 mins by microplate reader relative to control
Chain of Kallikrein-5 (Homo sapiens) (Q9Y337 whole entry): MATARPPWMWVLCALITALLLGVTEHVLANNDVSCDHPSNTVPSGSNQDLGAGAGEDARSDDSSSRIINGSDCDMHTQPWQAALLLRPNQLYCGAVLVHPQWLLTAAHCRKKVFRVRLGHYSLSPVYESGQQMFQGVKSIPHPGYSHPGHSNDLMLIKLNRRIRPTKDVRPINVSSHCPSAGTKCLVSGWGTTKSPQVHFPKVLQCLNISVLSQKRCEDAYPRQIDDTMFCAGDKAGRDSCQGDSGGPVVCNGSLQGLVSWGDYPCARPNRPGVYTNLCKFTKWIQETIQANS

[3] = target: T1, Kallikrein-8 (Homo sapiens) (UniProt O60259); assay: Inhibition of KLK8 (unknown origin) assessed as inhibition of release of AMC fluorescent product using H-VPR-AMC as substrate at 10 uM incubated for 30 mins by microplate reader relative to control
T1 sequence (whole entry): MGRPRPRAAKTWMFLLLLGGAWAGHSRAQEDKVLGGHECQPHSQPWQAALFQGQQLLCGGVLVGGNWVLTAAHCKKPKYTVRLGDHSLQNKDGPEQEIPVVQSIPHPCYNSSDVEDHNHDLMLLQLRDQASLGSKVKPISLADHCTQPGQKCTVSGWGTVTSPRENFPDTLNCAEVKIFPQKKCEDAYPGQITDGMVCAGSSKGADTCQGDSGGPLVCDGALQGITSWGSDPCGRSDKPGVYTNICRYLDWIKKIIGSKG

[4] = target: T2, Kallikrein-14 (Homo sapiens) (UniProt Q9P0G3); assay: Inhibition of KLK14 (unknown origin) assessed as inhibition of release of AMC fluorescent product using H-VPR-AMC as substrate at 10 uM incubated for 30 mins by microplate reader relative to control
T2 sequence (whole entry): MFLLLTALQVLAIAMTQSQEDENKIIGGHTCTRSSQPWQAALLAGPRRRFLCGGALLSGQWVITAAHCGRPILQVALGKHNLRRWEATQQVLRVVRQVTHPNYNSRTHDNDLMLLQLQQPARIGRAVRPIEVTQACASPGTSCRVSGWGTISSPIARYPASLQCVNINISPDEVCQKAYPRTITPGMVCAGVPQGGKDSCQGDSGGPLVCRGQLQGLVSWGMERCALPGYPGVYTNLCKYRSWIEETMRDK

Caspase-6 (Homo sapiens) = target: T3, Caspase-6 (Homo sapiens) (UniProt P55212); assay: Inhibition of Caspase-6 (unknown origin) assessed as inhibition of release of AMC fluorescent product using Ac-VEID-AMC as substrate at 10 uM incubated for 30 mins by microplate reader relative to control
T3 sequence (whole entry): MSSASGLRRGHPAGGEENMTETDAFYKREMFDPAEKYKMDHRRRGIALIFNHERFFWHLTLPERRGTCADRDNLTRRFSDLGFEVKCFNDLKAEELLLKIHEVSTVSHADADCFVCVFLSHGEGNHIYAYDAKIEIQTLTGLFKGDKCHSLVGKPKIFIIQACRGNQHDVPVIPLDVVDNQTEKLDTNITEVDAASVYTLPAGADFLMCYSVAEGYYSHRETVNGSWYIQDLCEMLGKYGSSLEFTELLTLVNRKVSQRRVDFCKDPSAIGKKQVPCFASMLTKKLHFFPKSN
In short: (§1)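 Each inhibitor at 10 μM was preincubated 15 min at 37 °C with the protease at an optimized concentration in its own buffer. Reaction started with AMC substrate: Ac-VDVAD-AMC 25 μM (caspase-2), Ac-DEVD-AMC 10 μM (caspase-3), Ac-VEID-AMC 100 μM (caspase-6), Z-LR-AMC 50 μM (cathepsin L), Z-GGR-AMC 100 μM (tPA). Read for 30 min at 37 °C; % inhibition from initial rates versus DMSO; 3 independent experiments.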

[5] = target: Procathepsin L (Homo sapiens) (UniProt P07711); assay: Inhibition of Cathepsin L (unknown origin) assessed as inhibition of release of AMC fluorescent product using Z-LR-AMC as substrate at 10 uM incubated for 30 mins by microplate reader relative to control; in short: as §1
Chain of Procathepsin L (Homo sapiens) (P07711 114-333 limits assumed): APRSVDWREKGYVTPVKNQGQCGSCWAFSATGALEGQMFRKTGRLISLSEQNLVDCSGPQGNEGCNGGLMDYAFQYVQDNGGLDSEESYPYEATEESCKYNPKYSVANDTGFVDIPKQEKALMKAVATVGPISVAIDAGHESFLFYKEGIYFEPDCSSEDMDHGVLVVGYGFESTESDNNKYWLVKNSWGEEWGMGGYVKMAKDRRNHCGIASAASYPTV

[6] = target: Tissue-type plasminogen activator (Homo sapiens) (UniProt P00750); assay: Inhibition of tPA (unknown origin) assessed as inhibition of release of AMC fluorescent product using Z-GGR-AMC as substrate at 10 uM incubated for 30 mins by microplate reader relative to control; in short: as §1
Chain of Tissue-type plasminogen activator (Homo sapiens) (P00750 36-562 limits assumed): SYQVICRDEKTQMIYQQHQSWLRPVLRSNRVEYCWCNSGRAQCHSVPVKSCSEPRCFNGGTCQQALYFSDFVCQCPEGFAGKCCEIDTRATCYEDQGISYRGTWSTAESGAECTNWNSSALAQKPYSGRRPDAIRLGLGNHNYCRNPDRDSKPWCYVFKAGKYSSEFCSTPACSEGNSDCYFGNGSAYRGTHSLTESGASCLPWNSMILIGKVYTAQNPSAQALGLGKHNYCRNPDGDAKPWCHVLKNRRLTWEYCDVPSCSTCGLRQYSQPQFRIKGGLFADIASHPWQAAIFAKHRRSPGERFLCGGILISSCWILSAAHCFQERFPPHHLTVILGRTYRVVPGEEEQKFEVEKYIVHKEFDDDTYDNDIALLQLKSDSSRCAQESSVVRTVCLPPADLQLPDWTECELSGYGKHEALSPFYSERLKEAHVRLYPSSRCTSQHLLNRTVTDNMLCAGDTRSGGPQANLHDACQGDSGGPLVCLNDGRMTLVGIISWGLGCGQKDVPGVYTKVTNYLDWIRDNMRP

Trypsin (Homo sapiens) = Trypsin (Homo sapiens) (UniProt P07477+P07478+P35030); assay: Inhibition of Trypsin (unknown origin) assessed as inhibition of release of AMC fluorescent product using […] as substrate at 10 uM incubated for 30 mins by microplate reader relative to control; format: protein assay
[7] = target: T4, Kallikrein-11 (Homo sapiens) (UniProt Q9UBX7); assay: Inhibition of KLK11 (unknown origin) assessed as inhibition of release of AMC fluorescent product using Boc-QAR-AMC as substrate at 10 uM incubated for 30 mins by microplate reader relative to control
T4 sequence (whole entry): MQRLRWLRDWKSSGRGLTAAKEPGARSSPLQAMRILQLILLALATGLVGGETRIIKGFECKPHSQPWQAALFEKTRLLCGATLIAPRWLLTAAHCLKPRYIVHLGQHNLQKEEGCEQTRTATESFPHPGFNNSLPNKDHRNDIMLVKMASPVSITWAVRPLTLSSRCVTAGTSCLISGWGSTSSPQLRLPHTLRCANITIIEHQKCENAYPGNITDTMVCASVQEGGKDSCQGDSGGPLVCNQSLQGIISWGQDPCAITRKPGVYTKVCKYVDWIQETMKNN

[8] = target: Kallikrein-7 (Homo sapiens) (UniProt P49862); assay: Inhibition of KLK7 (unknown origin) assessed as inhibition of release of AMC fluorescent product using MeO-Suc-RPY-AMC as substrate at 10 uM incubated for 30 mins by microplate reader relative to control
Chain of Kallikrein-7 (Homo sapiens) (P49862 30-253 limits assumed): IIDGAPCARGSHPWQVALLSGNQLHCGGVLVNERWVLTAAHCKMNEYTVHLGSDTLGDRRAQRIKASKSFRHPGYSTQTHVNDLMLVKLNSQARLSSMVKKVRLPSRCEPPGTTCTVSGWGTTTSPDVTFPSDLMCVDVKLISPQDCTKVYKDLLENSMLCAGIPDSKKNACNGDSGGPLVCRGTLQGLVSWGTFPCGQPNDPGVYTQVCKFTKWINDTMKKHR

Chain of Plasminogen (P00747 97-580 limits assumed): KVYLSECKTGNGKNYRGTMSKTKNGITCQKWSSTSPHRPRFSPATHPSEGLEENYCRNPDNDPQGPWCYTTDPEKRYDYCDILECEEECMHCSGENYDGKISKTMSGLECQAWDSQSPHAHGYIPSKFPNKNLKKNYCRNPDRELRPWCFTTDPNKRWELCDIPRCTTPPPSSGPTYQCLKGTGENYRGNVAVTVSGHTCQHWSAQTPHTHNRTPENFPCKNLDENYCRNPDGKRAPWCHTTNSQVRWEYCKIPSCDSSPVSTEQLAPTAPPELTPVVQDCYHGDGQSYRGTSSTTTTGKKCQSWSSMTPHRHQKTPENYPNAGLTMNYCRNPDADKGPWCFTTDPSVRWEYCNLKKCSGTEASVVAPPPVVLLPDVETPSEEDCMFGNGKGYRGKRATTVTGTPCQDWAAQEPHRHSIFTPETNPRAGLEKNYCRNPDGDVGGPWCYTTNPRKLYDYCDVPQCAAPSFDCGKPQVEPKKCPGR
Chain of Plasminogen (P00747 581-810 limits assumed): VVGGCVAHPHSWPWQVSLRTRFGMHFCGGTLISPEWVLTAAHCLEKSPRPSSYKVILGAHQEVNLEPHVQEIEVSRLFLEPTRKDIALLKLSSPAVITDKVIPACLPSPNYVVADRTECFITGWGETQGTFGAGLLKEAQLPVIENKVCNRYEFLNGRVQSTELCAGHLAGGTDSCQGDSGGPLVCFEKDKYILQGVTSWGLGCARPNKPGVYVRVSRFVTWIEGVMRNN

| SMILES | inhibition (Homo sapiens) | IC50 (Plasminogen) | IC50 (Kallikrein-1) | inhibition [1] | inhibition [2] | inhibition [3] | inhibition [4] | inhibition (Caspase-6 (Homo sapiens)) | inhibition [5] | inhibition [6] | inhibition (Trypsin (Homo sapiens)) | inhibition [7] | inhibition [8] |
| --- | --- | --- | --- | --- | --- | --- | --- | --- | --- | --- | --- | --- | --- |
| Cl.NCc1ccc(NC(=O)c2cc3ccccc3cc2O)cc1 | 8% | 7.4 µM | 5.1 µM | 2% | 4% | 61% | 5% | 40% | 25% | 6% | 25% | 45% | 6% |
| Cl.NCc1ccc(NC(=O)c2ccc3ccccc3c2O)cc1 | 29% | 10.2 µM | 21.3 µM | 14% | 22% | 22% | 11% | 56% | 30% | 18% | 34% | 80% | 0% |
| Cc1ccc2ccc(C(=O)Nc3ccc(CN)cc3)c(O)c2c1 | 0% | 6.7 µM | 49.4 µM | 6% | 0% | 53% | 4% | 31% | 27% | 9% | 32% | 88% | 11% |

More lines, in order of falling IC50 (Plasminogen), values ahead:

| inhibition (Homo sapiens) | IC50 (Plasminogen) | IC50 (Kallikrein-1) | inhibition [1] | inhibition [2] | inhibition [3] | inhibition [4] | inhibition (Caspase-6 (Homo sapiens)) | inhibition [5] | inhibition [6] | inhibition (Trypsin (Homo sapiens)) | inhibition [7] | inhibition [8] | SMILES |
| --- | --- | --- | --- | --- | --- | --- | --- | --- | --- | --- | --- | --- | --- |
| 0% | 21.3 µM | 38.6 µM | 0% | 35% | 16% | 1.5% | 13% | 20% | 11% | 5% | 56% | 9% | CC(C)(C)c1ccc(O)c(C(=O)Nc2ccc(CN)cc2)c1.Cl |
| 0% | 9.2 µM | 26.3 µM | 0% | 5% | 34% | 3% | 5% | 32% | 0% | 15% | 39% | 12% | Cc1ccc(C(=O)Nc2ccc(CN)cc2)c(O)c1.Cl |
| 13% | 4.8 µM | 8.4 µM | 45% | 24% | 58% | 12% | 12% | 1% | 6% | 91% | 75% | 7% | CC(C)c1ccc(C(=O)Nc2ccc(CN)cc2)c(O)c1 |
| 37% | 3.3 µM | 16.1 µM | 3% | 31% | 45% | 16% | 70% | 28% | 10% | 41% | 0% | 10% | COc1ccc2c(O)c(C(=O)Nc3ccc(CN)cc3)ccc2c1 |
